The values that follow come from ChEMBL document CHEMBL2311350, “Discovery of a novel phenylethyl benzamide glucokinase activator for the treatment of type 2 diabetes mellitus” (Bioorg Med Chem Lett, 2013).

The source made the active and inactive calls. No cut-off for these calls is given here.

The species named for assay [1] is Mus musculus. The assay is described as follows: Antidiabetic activity in ob/ob mouse assessed as reduction in blood glucose level measured after subchronic treatment. It is filed as functional, organism-based. Summed up:
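ob/ob mice dosed orally and repeatedly in a subchronic study. Blood glucose, serum lipids and body weight were monitored.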

For assay [2], the species on record is Mus musculus. The assay is described as follows: Antidiabetic activity in C57BL/J mouse assessed as reduction in basal glucose level measured after acute treatment. It counts as functional, organism-based. Summed up:
(§1)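 Basal blood glucose change followed after acute oral dosing in non-diabetic C57BL/J6 or diabetic ob/ob mice.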

For assay [3], the species on record is Mus musculus. The assay is described as follows: Antidiabetic activity in ob/ob mouse assessed as reduction in basal glucose level measured after acute treatment. It is filed as functional, organism-based. The method in brief: as §1
The species entered for assay [4] is Mus musculus. The assay is described as follows: Increase in oral glucose tolerance in C57BL/J mouse. It counts as functional, organism-based. Summed up:
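C57BL/J6 mice given oral dosing followed by an oral glucose tolerance test. Plasma glucose was tracked over time and glucose AUC reduction calculated. Several doses were tested, including 50 and 150 mg/kg. Hypoglycemia risk was judged from the glucose profiles.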

In assay [5] the target is T1, Hexokinase-1 (Homo sapiens) (UniProt P19367).
T1 sequence (whole entry): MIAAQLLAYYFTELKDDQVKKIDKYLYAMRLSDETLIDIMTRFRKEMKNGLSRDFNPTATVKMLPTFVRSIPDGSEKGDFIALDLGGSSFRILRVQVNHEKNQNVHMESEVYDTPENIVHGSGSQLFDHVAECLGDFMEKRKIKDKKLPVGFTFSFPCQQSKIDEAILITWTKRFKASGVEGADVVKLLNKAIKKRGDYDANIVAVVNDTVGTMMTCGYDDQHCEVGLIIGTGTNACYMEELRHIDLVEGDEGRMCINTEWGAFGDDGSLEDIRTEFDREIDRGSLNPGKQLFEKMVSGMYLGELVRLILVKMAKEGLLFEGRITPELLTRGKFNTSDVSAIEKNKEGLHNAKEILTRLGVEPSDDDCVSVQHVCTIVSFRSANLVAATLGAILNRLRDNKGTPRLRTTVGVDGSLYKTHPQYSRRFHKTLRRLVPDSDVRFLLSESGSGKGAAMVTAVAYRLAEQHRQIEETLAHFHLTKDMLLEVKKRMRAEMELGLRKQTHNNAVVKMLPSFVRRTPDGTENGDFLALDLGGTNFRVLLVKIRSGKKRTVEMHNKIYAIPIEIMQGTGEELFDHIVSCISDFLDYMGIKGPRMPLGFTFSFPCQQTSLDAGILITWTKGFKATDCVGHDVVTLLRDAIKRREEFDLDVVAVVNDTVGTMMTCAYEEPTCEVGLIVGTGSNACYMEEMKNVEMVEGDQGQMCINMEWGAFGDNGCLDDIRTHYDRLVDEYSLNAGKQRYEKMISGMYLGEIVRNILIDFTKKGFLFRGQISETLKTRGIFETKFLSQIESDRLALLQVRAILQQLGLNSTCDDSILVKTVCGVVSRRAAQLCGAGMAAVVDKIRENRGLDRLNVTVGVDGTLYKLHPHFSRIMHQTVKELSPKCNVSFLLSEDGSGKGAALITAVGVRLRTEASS
The assay is described as follows: Induction of hexokinase 1 (unknown origin). Summed up:
(§2)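 Selectivity tested in enzymatic hexokinase 1 and hexokinase 2 activity assays.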

For the next assay, the system named is MIN6. Briefly: Induction of insulin secretion in mouse MIN6 cells. It counts as functional, cell-based. The method in brief:
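Glucose-dependent insulin secretion measured in the mouse pancreatic beta-cell line MIN-6 across glucose levels.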

Assay [6] addresses T2, Hexokinase-2 (Homo sapiens) (UniProt P52789).
T2 sequence (whole entry): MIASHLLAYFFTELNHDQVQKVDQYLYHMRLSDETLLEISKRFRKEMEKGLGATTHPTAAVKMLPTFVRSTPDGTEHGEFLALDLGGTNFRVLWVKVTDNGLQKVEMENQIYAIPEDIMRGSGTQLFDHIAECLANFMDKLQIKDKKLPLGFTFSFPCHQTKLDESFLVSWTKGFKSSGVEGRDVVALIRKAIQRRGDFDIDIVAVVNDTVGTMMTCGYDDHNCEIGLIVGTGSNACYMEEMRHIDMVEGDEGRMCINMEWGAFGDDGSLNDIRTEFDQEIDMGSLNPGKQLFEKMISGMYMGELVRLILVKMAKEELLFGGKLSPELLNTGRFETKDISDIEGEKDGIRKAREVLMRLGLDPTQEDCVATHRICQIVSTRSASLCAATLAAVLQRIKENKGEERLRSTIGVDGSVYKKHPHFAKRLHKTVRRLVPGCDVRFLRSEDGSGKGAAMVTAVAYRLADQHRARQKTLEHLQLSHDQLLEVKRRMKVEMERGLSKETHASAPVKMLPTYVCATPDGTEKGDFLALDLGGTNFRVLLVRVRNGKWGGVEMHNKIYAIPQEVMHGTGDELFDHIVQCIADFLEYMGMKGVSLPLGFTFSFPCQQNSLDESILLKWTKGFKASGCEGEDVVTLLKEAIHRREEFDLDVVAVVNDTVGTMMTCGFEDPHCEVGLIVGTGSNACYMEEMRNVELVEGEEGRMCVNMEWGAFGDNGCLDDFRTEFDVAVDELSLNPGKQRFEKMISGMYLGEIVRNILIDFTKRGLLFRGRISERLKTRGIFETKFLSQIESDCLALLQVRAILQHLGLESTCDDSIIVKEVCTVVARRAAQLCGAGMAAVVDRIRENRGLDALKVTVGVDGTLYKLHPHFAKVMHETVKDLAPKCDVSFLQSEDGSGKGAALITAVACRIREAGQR
Briefly: Induction of hexokinase 2 (unknown origin). The method in brief:
as §2

In assay [7] the target is T3, Hexokinase-4 (Homo sapiens) (UniProt P35557).
T3 sequence (whole entry): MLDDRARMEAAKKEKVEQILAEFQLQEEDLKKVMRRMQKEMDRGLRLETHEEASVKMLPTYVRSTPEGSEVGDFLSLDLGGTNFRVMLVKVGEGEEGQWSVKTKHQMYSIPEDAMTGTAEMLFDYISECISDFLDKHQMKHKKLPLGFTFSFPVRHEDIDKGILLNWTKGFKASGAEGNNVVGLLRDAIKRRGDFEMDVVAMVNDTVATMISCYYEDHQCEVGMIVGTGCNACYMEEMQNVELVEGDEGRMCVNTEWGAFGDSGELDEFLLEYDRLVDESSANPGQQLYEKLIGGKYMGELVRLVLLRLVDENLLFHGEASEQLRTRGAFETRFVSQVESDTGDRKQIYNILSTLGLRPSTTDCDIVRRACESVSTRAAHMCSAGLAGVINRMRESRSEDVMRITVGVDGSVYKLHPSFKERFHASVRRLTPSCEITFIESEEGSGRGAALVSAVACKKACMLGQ
The assay is described as follows: Induction of human pancreatic glucokinase activity assessed as half maximal saturation concentration of glucose at 5 mM glucose concentration. The method in brief: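 Enzymatic assay with purified recombinant human pancreatic or liver glucokinase, read as fold increase in activity at 5.0 mM glucose. EC50 is the mean of at least duplicate runs. For the pancreatic enzyme, glucose S0.5 and Vmax were also determined.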

As to `COC[C@H](C)Oc1cc(CCc2c(F)cccc2F)cc(C(=O)Nc2ccc(C(=O)O)cn2)c1`, the outcome (in the assay listed under Mus musculus [1]; in the assay filed under Mus musculus [2]; in the assay filed under Mus musculus [3]; in assay [7]) was Active. For the same compound, the Activity entry in the assay filed under Mus musculus [4] and in the assay on MIN6 was “Dose-dependent effect” throughout. Also, the result in assay [5] and in assay [6] was inactive.
